From ChEMBL document CHEMBL3232750, “Synthesis, structure-activity relationships, and in vitro antibacterial and antifungal activity evaluations of novel pyrazole carboxylic and dicarboxylic acid derivatives” (2014)
Active and inactive are the calls of the source.

Assays:
Enterococcus = assay: Antibacterial activity against vancomycin-resistant Enterococcus species at 37 degC after 24 hrs by agar well diffusion assay; assay type: functional, organism-based
In short: (§1)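 Bacteria kept on Nutrient Agar slants at 4 °C and subcultured before use. Suspensions of 10^8 CFU/mL were swabbed onto Nutrient Agar and the plates dried 40 min at 35 °C. Compounds were dissolved in DMSO starting at 2.5 mg/ml, serially diluted two-fold, and loaded into 6 mm wells. Plates were pre-incubated 2 h at 25 °C, then 24 h at 37 °C. Inhibition zones were read and the MIC taken as the lowest inhibiting concentration. Duplicates were run.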

Pseudomonas aeruginosa = assay: Antibacterial activity against Pseudomonas aeruginosa at 37 degC after 24 hrs by agar well diffusion assay; assay type: functional, organism-based
In short: (§2)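 Compounds dissolved in DMSO at 2.5 mg/ml initial concentration, then serially diluted two-fold in DMSO. Nutrient Agar plates were swabbed with 10^8 CFU/mL bacteria and dried about 40 min at 35 °C. Solution was placed in 6 mm wells, then 2 h pre-incubation at 25 °C and 24 h at 37 °C. MIC is the lowest concentration giving a growth-inhibition zone around the well. Duplicate.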

Escherichia coli = assay: Antibacterial activity against Escherichia coli at 37 degC after 24 hrs by agar well diffusion assay; assay type: functional, organism-based; in short: as §2
Candida albicans [1] = assay: Antifungal activity against Candida albicans at 25 degC after 48 hrs by agar well diffusion assay; assay type: functional
In short: (§3)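 Yeast suspensions of 10^7 CFU/mL were swabbed onto Sabouraud Dextrose Agar and dried about 40 min at 35 °C. Compounds were dissolved in DMSO (2.5 mg/ml initial) and diluted two-fold in DMSO, then loaded into 6 mm wells. Plates: 2 h pre-incubation at 25 °C, then 48 h at 25 °C. MIC read as the lowest concentration inhibiting growth around the well, in duplicate. The C. albicans clinical isolate came from a hospitalized patient at Eskisehir Osmangazi University hospital; the standard strain came from a culture collection.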

Staphylococcus aureus [2] = assay: Antibacterial activity against Staphylococcus aureus at 37 degC after 24 hrs by agar well diffusion assay; assay type: functional; in short: as §2
Staphylococcus aureus [3] = assay: Antibacterial activity against methicillin-resistant Staphylococcus aureus at 37 degC after 24 hrs by agar well diffusion assay; assay type: functional; in short: as §1
Candida tropicalis = assay: Antifungal activity against Candida tropicalis at 25 degC after 48 hrs by agar well diffusion assay; assay type: functional; in short: as §3
Candida parapsilosis = assay: Antifungal activity against Candida parapsilosis at 25 degC after 48 hrs by agar well diffusion assay; assay type: functional; details: for MIC: Lodderomyces parapsilosis; in short: as §3
Candida albicans [4] = assay: Antifungal activity against Candida albicans ESOGU at 25 degC after 48 hrs by agar well diffusion assay; assay type: functional; in short: as §3
Nakaseomyces glabratus = assay: Antifungal activity against Candida glabrata at 25 degC after 48 hrs by agar well diffusion assay; assay type: functional; in short: as §3

O=C(O)c1cnn(-c2cccc([N+](=O)[O-])c2)c1-c1ccccc1
inactive: Activity (Enterococcus) | Activity (Pseudomonas aeruginosa) | Activity (Escherichia coli) | Activity (Candida tropicalis) | Activity (Candida parapsilosis) | Activity (Candida albicans [4]) | Activity (Nakaseomyces glabratus)
25 µg/mL: MIC (Candida albicans [1]) | MIC (Staphylococcus aureus [3])
50 µg/mL: MIC (Staphylococcus aureus [2])

CCOC(=O)c1c(C(=O)Nc2cccc(C(F)(F)F)c2)nn(-c2cccc([N+](=O)[O-])c2)c1-c1ccccc1
inactive: Activity (Enterococcus) | Activity (Pseudomonas aeruginosa) | Activity (Escherichia coli) | Activity (Staphylococcus aureus [2]) | Activity (Staphylococcus aureus [3]) | Activity (Candida parapsilosis) | Activity (Nakaseomyces glabratus)
25 µg/mL: MIC (Candida albicans [1])
50 µg/mL: MIC (Candida tropicalis) | MIC (Candida albicans [4])

O=C(Nc1cccc(C(F)(F)F)c1)c1nn(-c2cccc([N+](=O)[O-])c2)c(-c2ccccc2)c1C(=O)Nc1cccc(C(F)(F)F)c1
inactive: Activity (Enterococcus) | Activity (Pseudomonas aeruginosa) | Activity (Escherichia coli) | Activity (Staphylococcus aureus [2]) | Activity (Staphylococcus aureus [3]) | Activity (Candida tropicalis) | Activity (Candida parapsilosis) | Activity (Candida albicans [4]) | Activity (Nakaseomyces glabratus)
50 µg/mL: MIC (Candida albicans [1])

O=C(Nc1ccc([N+](=O)[O-])cc1)c1nn(-c2cccc([N+](=O)[O-])c2)c(-c2ccccc2)c1C(=O)Nc1ccc([N+](=O)[O-])cc1
50 µg/mL: MIC (Candida tropicalis)
25 µg/mL: MIC (Candida albicans [1]) | MIC (Candida parapsilosis) | MIC (Candida albicans [4])
inactive: Activity (Enterococcus) | Activity (Pseudomonas aeruginosa) | Activity (Escherichia coli) | Activity (Staphylococcus aureus [2]) | Activity (Staphylococcus aureus [3]) | Activity (Nakaseomyces glabratus)

CNC(=O)NC(=O)c1nn(-c2cccc([N+](=O)[O-])c2)c(-c2ccccc2)c1C(=O)NC(=O)NC
inactive: Activity (Enterococcus) | Activity (Pseudomonas aeruginosa) | Activity (Escherichia coli) | Activity (Candida tropicalis) | Activity (Candida parapsilosis) | Activity (Nakaseomyces glabratus)
25 µg/mL: MIC (Candida albicans [1]) | MIC (Candida albicans [4])
50 µg/mL: MIC (Staphylococcus aureus [2]) | MIC (Staphylococcus aureus [3])

O=C(Nc1ccccc1C(F)(F)F)c1nn(-c2cccc([N+](=O)[O-])c2)c(-c2ccccc2)c1C(=O)Nc1ccccc1C(F)(F)F
25 µg/mL: MIC (Candida albicans [1])
inactive: Activity (Enterococcus) | Activity (Pseudomonas aeruginosa) | Activity (Escherichia coli) | Activity (Staphylococcus aureus [2]) | Activity (Staphylococcus aureus [3]) | Activity (Candida tropicalis) | Activity (Candida parapsilosis) | Activity (Nakaseomyces glabratus)
50 µg/mL: MIC (Candida albicans [4])

CCNC(=O)NC(=O)c1nn(-c2cccc([N+](=O)[O-])c2)c(-c2ccccc2)c1C(=O)NC(=O)NCC
inactive: Activity (Enterococcus) | Activity (Pseudomonas aeruginosa) | Activity (Escherichia coli) | Activity (Staphylococcus aureus [2]) | Activity (Staphylococcus aureus [3]) | Activity (Candida tropicalis) | Activity (Candida parapsilosis) | Activity (Nakaseomyces glabratus)
25 µg/mL: MIC (Candida albicans [1]) | MIC (Candida albicans [4])

CCOC(=O)c1c(C(=O)Nc2cccc(F)c2)nn(-c2cccc([N+](=O)[O-])c2)c1-c1ccccc1
50 µg/mL: MIC (Candida albicans [4])
25 µg/mL: MIC (Candida albicans [1])
inactive: Activity (Enterococcus) | Activity (Pseudomonas aeruginosa) | Activity (Escherichia coli) | Activity (Staphylococcus aureus [2]) | Activity (Staphylococcus aureus [3]) | Activity (Candida tropicalis) | Activity (Candida parapsilosis) | Activity (Nakaseomyces glabratus)

CCOC(=O)c1c(C(=O)Nc2ccccc2F)nn(-c2cccc([N+](=O)[O-])c2)c1-c1ccccc1
inactive: Activity (Enterococcus) | Activity (Pseudomonas aeruginosa) | Activity (Escherichia coli) | Activity (Staphylococcus aureus [2]) | Activity (Staphylococcus aureus [3]) | Activity (Candida tropicalis) | Activity (Candida parapsilosis)
50 µg/mL: MIC (Candida albicans [4]) | MIC (Nakaseomyces glabratus)
25 µg/mL: MIC (Candida albicans [1])

O=C(Nc1cccc(F)c1)c1nn(-c2cccc([N+](=O)[O-])c2)c(-c2ccccc2)c1C(=O)Nc1cccc(F)c1
50 µg/mL: MIC (Candida albicans [1])
inactive: Activity (Enterococcus) | Activity (Pseudomonas aeruginosa) | Activity (Escherichia coli) | Activity (Staphylococcus aureus [2]) | Activity (Staphylococcus aureus [3]) | Activity (Candida tropicalis) | Activity (Candida parapsilosis) | Activity (Candida albicans [4]) | Activity (Nakaseomyces glabratus)

O=C(Nc1ccc(F)cc1)c1nn(-c2cccc([N+](=O)[O-])c2)c(-c2ccccc2)c1C(=O)Nc1ccc(F)cc1
25 µg/mL: MIC (Candida albicans [1])
inactive: Activity (Enterococcus) | Activity (Pseudomonas aeruginosa) | Activity (Escherichia coli) | Activity (Staphylococcus aureus [2]) | Activity (Staphylococcus aureus [3]) | Activity (Candida tropicalis) | Activity (Candida parapsilosis) | Activity (Candida albicans [4]) | Activity (Nakaseomyces glabratus)

O=C(Nc1cccc([N+](=O)[O-])c1)c1nn(-c2cccc([N+](=O)[O-])c2)c(-c2ccccc2)c1C(=O)Nc1cccc([N+](=O)[O-])c1
inactive: Activity (Enterococcus) | Activity (Pseudomonas aeruginosa) | Activity (Escherichia coli) | Activity (Staphylococcus aureus [2]) | Activity (Staphylococcus aureus [3]) | Activity (Candida tropicalis) | Activity (Nakaseomyces glabratus)
25 µg/mL: MIC (Candida albicans [1]) | MIC (Candida albicans [4])
50 µg/mL: MIC (Candida parapsilosis)

O=c1[nH][nH]c(=O)c2c(-c3ccccc3)n(-c3cccc([N+](=O)[O-])c3)nc12
inactive: Activity (Enterococcus) | Activity (Pseudomonas aeruginosa) | Activity (Escherichia coli) | Activity (Staphylococcus aureus [2]) | Activity (Staphylococcus aureus [3]) | Activity (Candida tropicalis) | Activity (Candida parapsilosis) | Activity (Candida albicans [4]) | Activity (Nakaseomyces glabratus)
50 µg/mL: MIC (Candida albicans [1])

CCOC(=O)c1c(C(=O)Nc2ccccc2C(F)(F)F)nn(-c2cccc([N+](=O)[O-])c2)c1-c1ccccc1
50 µg/mL: MIC (Candida albicans [1]) | MIC (Candida albicans [4])
inactive: Activity (Enterococcus) | Activity (Pseudomonas aeruginosa) | Activity (Escherichia coli) | Activity (Staphylococcus aureus [2]) | Activity (Staphylococcus aureus [3]) | Activity (Candida tropicalis) | Activity (Candida parapsilosis) | Activity (Nakaseomyces glabratus)

O=C(Nc1ccccc1F)c1nn(-c2cccc([N+](=O)[O-])c2)c(-c2ccccc2)c1C(=O)Nc1ccccc1F
inactive: Activity (Enterococcus) | Activity (Pseudomonas aeruginosa) | Activity (Escherichia coli) | Activity (Staphylococcus aureus [2]) | Activity (Staphylococcus aureus [3]) | Activity (Candida tropicalis) | Activity (Candida parapsilosis) | Activity (Candida albicans [4]) | Activity (Nakaseomyces glabratus)
25 µg/mL: MIC (Candida albicans [1])

CCOC(=O)c1c(C(=O)Nc2ccc(F)cc2)nn(-c2cccc([N+](=O)[O-])c2)c1-c1ccccc1
50 µg/mL: MIC (Candida albicans [1]) | MIC (Candida albicans [4])
inactive: Activity (Enterococcus) | Activity (Pseudomonas aeruginosa) | Activity (Escherichia coli) | Activity (Staphylococcus aureus [2]) | Activity (Staphylococcus aureus [3]) | Activity (Candida tropicalis) | Activity (Candida parapsilosis) | Activity (Nakaseomyces glabratus)

CCOC(=O)c1c(C(=O)Nc2ccc(C(F)(F)F)cc2)nn(-c2cccc([N+](=O)[O-])c2)c1-c1ccccc1
25 µg/mL: MIC (Candida albicans [1]) | MIC (Candida albicans [4])
inactive: Activity (Enterococcus) | Activity (Pseudomonas aeruginosa) | Activity (Escherichia coli) | Activity (Staphylococcus aureus [2]) | Activity (Staphylococcus aureus [3]) | Activity (Candida tropicalis) | Activity (Candida parapsilosis) | Activity (Nakaseomyces glabratus)

O=C(Nc1ccc(C(F)(F)F)cc1)c1nn(-c2cccc([N+](=O)[O-])c2)c(-c2ccccc2)c1C(=O)Nc1ccc(C(F)(F)F)cc1
inactive: Activity (Enterococcus) | Activity (Pseudomonas aeruginosa) | Activity (Escherichia coli) | Activity (Staphylococcus aureus [2]) | Activity (Staphylococcus aureus [3]) | Activity (Candida tropicalis) | Activity (Candida parapsilosis) | Activity (Candida albicans [4]) | Activity (Nakaseomyces glabratus)
50 µg/mL: MIC (Candida albicans [1])

Cc1ccc(NC(=O)c2nn(-c3cccc([N+](=O)[O-])c3)c(-c3ccccc3)c2C(=O)Nc2ccc(C)cc2)cc1
25 µg/mL: MIC (Candida albicans [1])
inactive: Activity (Enterococcus) | Activity (Pseudomonas aeruginosa) | Activity (Escherichia coli) | Activity (Staphylococcus aureus [2]) | Activity (Staphylococcus aureus [3]) | Activity (Candida tropicalis) | Activity (Candida parapsilosis) | Activity (Candida albicans [4]) | Activity (Nakaseomyces glabratus)

Cc1cccc(NC(=O)c2nn(-c3cccc([N+](=O)[O-])c3)c(-c3ccccc3)c2C(=O)Nc2cccc(C)c2)c1
inactive: Activity (Enterococcus) | Activity (Pseudomonas aeruginosa) | Activity (Escherichia coli) | Activity (Candida albicans [1]) | Activity (Staphylococcus aureus [2]) | Activity (Staphylococcus aureus [3]) | Activity (Candida tropicalis) | Activity (Candida parapsilosis) | Activity (Candida albicans [4]) | Activity (Nakaseomyces glabratus)
